Experimental data from article PMC11913021 (Journal of Medicinal Chemistry, 2024).
Where “and” joins values, the source holds several entries; their conditions need not be identical. Equal values may be shown once.

Legend:
[1] = target: T1, F789A mutant PLD1 (Homo sapiens, UniProt Q13393, F827A); assay: PLD activity assay in F789A mutant PLD1-transfected cells; assay type: cell-based
T1 sequence (Q13393 1-1036 isoform Q13393-2 F789A): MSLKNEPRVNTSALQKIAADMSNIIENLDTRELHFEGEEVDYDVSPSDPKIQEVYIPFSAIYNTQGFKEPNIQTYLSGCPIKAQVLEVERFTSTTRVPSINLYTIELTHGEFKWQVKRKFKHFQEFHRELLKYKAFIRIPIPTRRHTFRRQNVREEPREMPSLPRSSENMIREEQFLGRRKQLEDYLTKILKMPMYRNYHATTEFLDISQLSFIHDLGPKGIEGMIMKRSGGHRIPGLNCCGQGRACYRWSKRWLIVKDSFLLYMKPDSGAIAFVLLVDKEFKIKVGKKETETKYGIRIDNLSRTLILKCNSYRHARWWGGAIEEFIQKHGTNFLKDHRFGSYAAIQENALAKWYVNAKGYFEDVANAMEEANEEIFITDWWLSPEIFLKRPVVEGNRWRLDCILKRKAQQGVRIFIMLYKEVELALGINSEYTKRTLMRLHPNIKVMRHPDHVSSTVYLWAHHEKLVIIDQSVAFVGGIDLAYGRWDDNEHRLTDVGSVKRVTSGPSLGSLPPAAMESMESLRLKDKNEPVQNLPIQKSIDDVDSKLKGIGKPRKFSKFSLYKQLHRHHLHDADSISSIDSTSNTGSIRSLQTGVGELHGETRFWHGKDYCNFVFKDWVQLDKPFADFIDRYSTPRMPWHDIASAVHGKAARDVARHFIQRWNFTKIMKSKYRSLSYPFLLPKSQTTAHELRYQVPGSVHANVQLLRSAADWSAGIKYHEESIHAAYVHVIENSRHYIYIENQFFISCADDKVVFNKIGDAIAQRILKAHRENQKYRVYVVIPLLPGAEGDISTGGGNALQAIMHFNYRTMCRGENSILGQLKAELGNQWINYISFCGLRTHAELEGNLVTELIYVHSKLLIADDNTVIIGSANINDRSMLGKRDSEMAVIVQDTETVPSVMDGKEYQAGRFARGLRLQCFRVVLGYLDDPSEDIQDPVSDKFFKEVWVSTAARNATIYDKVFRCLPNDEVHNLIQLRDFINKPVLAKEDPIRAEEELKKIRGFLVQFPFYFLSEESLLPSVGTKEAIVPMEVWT

[2] = tested on: PLD; assay: PLD activity inhibition in A549 cells; assay type: cell-based; settings: read-out: IC50 for PLD inhibition
[3] = tested on: HCT116 cells; assay: WST-1 cell viability assay, HCT116; assay type: cell-based; settings: read-out: IC50 of viability; HCT116, WST-1, 48 h
Method in brief: (§1)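 Cells grown in DMEM or RPMI 1640 with 10% FBS and 1% penicillin/streptomycin at 37 °C, 5% CO2. Seeded at 5 × 10^3 cells/well and held 24 h at 37 °C, then exposed to test compound for 48 h. WST-1 absorbance was read at 450 nm, in triplicate. IC50 was taken as the concentration giving 50% growth inhibition versus control.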

[4] = tested on: Calu6 lung cancer cells; assay: WST-1 cell viability assay, Calu6; assay type: cell-based; settings: read-out: IC50 of viability; Calu6, WST-1, 48 h
Method in brief: as §1

[5] = tested on: A549 cells; assay: Ki67 staining proliferation assay; assay type: cell-based
[6] = tested on: A549 cells; assay: Transwell migration and invasion assay; assay type: cell-based
Method in brief: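 Cells at 5 × 10^4 cells/ml in serum-free medium placed in 8 μm pore transwell chambers; for invasion the chambers were Matrigel-precoated. After 24 h, non-migrated cells were swabbed off. Cells on the underside were fixed in 4% PFA for 20 min, stained with crystal violet for 10 min, and counted by light microscopy.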

[7] = tested on: EGFR-RAS-mediated signaling pathways; assay: Immunoblot of RAS downstream molecules in EGF-stimulated A549 cells; assay type: cell-based
Method in brief: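 Lysates made in passive buffer with protease and phosphatase inhibitor cocktail, boiled 5 min, then separated by SDS-PAGE and transferred to PVDF. Membranes blocked in TBS-T with 5% BSA and probed overnight at 4 °C for phospho- and total Akt, ERK and IκBα. HRP-conjugated secondary antibodies and chemiluminescence were used for detection.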

[8] = tested on: KRAS; assay: RAS activation assay in KRAS-transfected cells; assay type: cell-based
Method in brief: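 Cells treated with test compound for 24 h and lysed with protease inhibitor, then spun at 13,000 rpm for 10 min at 4 °C. Lysate (800 μg) was incubated overnight at 4 °C with GST-Raf1-RBD beads and washed three times. Bound RAS-GTP was eluted in SDS buffer, heated at 100 °C for 5 min, and immunoblotted for RAS.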

[9] = tested on: CD24, CD47, PD-L1, CRT; assay: Flow cytometry of “don’t eat-me” and “eat-me” signals in A549 cells; assay type: cell-based
[10] = tested on: LLC mouse lung cells; assay: LLC lung cancer syngeneic model in C57BL/6 mice; assay type: in vivo
Method in brief: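 Male C57BL/6 mice (6 weeks old) received 3 × 10^5 LLC cells in PBS subcutaneously in the flank. From day 7 they were randomised to vehicle PO daily or test compound 10 mg/kg PO every other day, for 3 weeks. Tumour IHC used citrate antigen retrieval, blocking with 0.3% H2O2 and 2.5% horse serum, primary antibodies overnight at 4 °C, HRP/ABC with DAB, and hematoxylin counterstain. CD163 was assessed by immunofluorescence.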

[11] = tested on: LLC lung cancer cells; assay: LLC tumor model in immune-deficient nude mice; assay type: in vivo, mouse; settings: immune-deficient nude mice injected with LLC cells
[12] = tumor tissue immunofluorescence

N-(3,5-Bis(trifluoromethyl)phenyl)-3-(1H-indol-3-yl)propanamide [3r]
PLD activity [1]: did not significantly inhibit
IC50 [2]: 1.97 µM
IC50 [3]: 29 µM and 29.1 µM
IC50 [4]: 19 µM
Ki67-positive proliferation [5]: significantly inhibited
invasion [6]: significantly inhibited
migration [6]: significantly inhibited
phospho-Akt, phospho-ERK, and phospho-IkBα levels [7]: markedly reduced
KRAS activation [8]: inhibited
expression of “don’t eat-me” signals [9]: reduced
expression of “eat-me” signals [9]: enhanced
tumor formation ([10]; 10 mg/kg PO every other day, C57BL/6, LLC): significantly attenuated
apoptosis in tumor tissue (active caspase 3 IHC) ([10]; IHC): enhanced
proliferation in tumor tissue (Ki67 IHC) ([10]; IHC): reduced
expression of ’eat-me’ signals (calreticulin) ([10]; tumor tissue IHC): increased
levels of RAS and downstream molecules (p-ERK, p-Akt, p-IKBα) ([10]; tumor tissue IHC): decreased
levels of ’don’t eat-me’ signals (CD47, CD24, PD-L1) ([10]; tumor tissue IHC): reduced
population of CD4^+ and IL-17^+ Th17 cells [10, 12]: increased
population of CD80^+ pro-inflammatory M1 macrophages [10, 12]: increased
population of CD163^+ anti-inflammatory M2 macrophages [10, 12]: decreased
population of cytotoxic CD8^+ T cells [10, 12]: increased
size and weight of the spleen ([10]; tumor-bearing mice vs vehicle): recovered
tumor formation [11]: significantly suppressed
